APJ ag – agonists of human apelin receptor APJ, primary screen, CHO-K1 cells, PathHunter beta-arrestin, luminescence. AID 2520, 2010. P35414. 0% DMSO wells, 100% apelin. 0.11% of 330,000 active. activation, % at 20 µM;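 active = activation more than six SD over the plate average, tested at 20 µM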;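 note: 0% = DMSO alone and 100% = apelin-13 at 10 nM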
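Assay system – PathHunter CHO-K1 APJ (AGTRL-1) beta-arrestin reporter cells · Compound – one dose, 20 µM compound, 1% DMSO · Timing – compound 90 min 25 °C, reagent 1 h · Measured by – luminescence from split beta-galactosidase complementation, Galacton Star/Emerald II substrate · Measure – beta-arrestin recruitment to APJ as agonist activity, luminescent signal · Benchmarks – DMSO vs Apelin-13 10 nM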
CXCR6 inh – CXCR6 receptor inhibitors, primary screen, cell-based, beta-arrestin, luminescence, CHO-K1 PathHunter, 1536-well; C-X-C chemokine receptor type 6 (Homo sapiens), O00574; inhibition, % at 20 µM; 0.36% of 360,000 active; AID 602244, 2012; in the data active = inhibition above about 34%, passing the limit was not always enough;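 note: antagonist mode with CXCL16 agonist at 10 nM final; 0% = 10 nM CXCL16 with DMSO and 100% = unstimulated wells without agonist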
CCR6 antagonist – CCR6 receptor antagonists, primary screen, cell-based, CHO-K1, luminescence, beta-arrestin, uHTS; C-C chemokine receptor type 6 (Homo sapiens), P51684; CHO-K1 CCR6 PathHunter beta-arrestin, CCL20-stimulated; inhibition, % at 20 µM; 0.49% of 340,000 active; AID 493098, 2011;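 active = compounds whose inhibition of the agonist-driven luminescence signal at 20 µM reaches about 50%, limit read from the data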;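 note: cells stimulated with CCL20 at 14 nM final; plate controls were DMSO with CCL20 for no effect and DMSO without agonist for full effect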
Target sequence (P51684 whole entry, looked up): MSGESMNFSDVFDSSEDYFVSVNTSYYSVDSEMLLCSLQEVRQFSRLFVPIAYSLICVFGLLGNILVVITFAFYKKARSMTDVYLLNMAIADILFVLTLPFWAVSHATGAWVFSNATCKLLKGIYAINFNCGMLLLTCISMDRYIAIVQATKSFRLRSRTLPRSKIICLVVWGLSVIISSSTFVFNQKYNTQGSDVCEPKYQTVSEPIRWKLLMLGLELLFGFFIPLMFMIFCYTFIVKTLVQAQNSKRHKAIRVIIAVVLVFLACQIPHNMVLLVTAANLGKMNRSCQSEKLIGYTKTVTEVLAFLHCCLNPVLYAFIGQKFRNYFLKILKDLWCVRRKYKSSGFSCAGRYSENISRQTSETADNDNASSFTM
EBI2 antag – EBI2 receptor antagonists, beta-arrestin recruitment, primary screen, cell-based, luminescence, 7a,25-OHC stimulation, uHTS; 0.81% of 360,000 active; G-protein coupled receptor 183 (Homo sapiens), P32249; 7a,25-OHC stimulated; inhibition, % at 5 µM; in the data active = inhibition above about 38%;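 note: enzyme fragment complementation signal reports receptor beta-arrestin coupling in cells; 0% = agonist plus DMSO wells and 100% = wells without agonist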
Beta2AR agonist – beta2AR agonists driving receptor internalization, primary screen, cell-based, FAP fluorogen, flow cytometry. Beta-2 adrenergic receptor (Homo sapiens), P07550. Am2.2-beta2AR cells. response, % (concentration not given with the values). 0.43% of 340,000 active. AID 504454, 2011;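 active = response above a set limit, near 3 SD of response in nonfluorescent compounds, cut at about 42% in these data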
APJ antag – antagonists of human apelin receptor APJ, primary screen, CHO-K1 cells, beta-arrestin complementation, luminescence | P35414 | inhibition, % at 20 µM | 0.32% of 330,000 active;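 active = inhibition above about 40% at 20 µM, limit read from the data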;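 note: cells challenged with 10 nM apelin-13 agonist together with compound; plate controls were apelin-13 plus DMSO wells for no effect and DMSO wells lacking apelin-13 for full effect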
APJ antag conf – APJ antagonists blocking beta-arrestin recruitment, confirmation, cell-based, luminescence, single concentration, uHTS hits; AID 2766, 2010; inhibition, % at 20 µM; antagonist mode; 66% of 950 active; shares compounds with APJ antag; in the data active = inhibition above about 50%
An asterisk follows results filed as active; . = no result shown. Hits are enriched below; roughly 1.8% of the tested compounds scored in any of these assays.

SMILES | APJ ag | CXCR6 inh | CCR6 antagonist | EBI2 antag | Beta2AR agonist | APJ antag | APJ antag conf
Cc1nc(-n2[nH]c3c(c2=O)CCCC3)[nH]c(=O)c1Cc1ccccc1 | -10 | 41* | 74* | -8 | 3 | 50* | 81*
CCCNC(=O)C1(C)CCCN(Cc2ccccc2C#N)C1 (centres undefined) | . | 13 | . | -5 | . | . | .
COc1ccccc1/C=C1\SC(=S)N(C(C(=O)O)c2ccccc2)C1=O (centres undefined) | 2 | 17 | 12 | 9 | 5 | 13 | .
CCCn1c(=N)c(C(=O)NCC2CCCO2)cc2c(=O)n3cccc(C)c3nc21 (centres undefined) | -9 | 0 | 6 | -1 | -57 | 5 | .
O=c1c(N=Nc2ccc(O)cc2)c(-c2ccccc2)[nH]n1-c1ccc([N+](=O)[O-])cc1 | -6 | 37 | 52* | 34 | 7 | 54* | 43
CC(NC(=O)COc1ccccc1)C(=O)OCC(=O)c1cc2ccccc2o1 (centres undefined) | -20 | 44* | 89* | 13 | -1 | 55* | 116*
NC(=O)CSc1nnc(-c2ccc(O)cc2)n1Cc1ccco1 | 5 | -3 | -1 | -9 | 1 | 0 | .
Cn1c(NC(=S)Nc2ccccc2)nc2ccccc21 | -4 | -10 | -19 | 7 | 2 | 41* | 14
C=CCN1C(=O)/C(=C\C=C2\N(C)c3ccccc3C2(C)C)SC1=S | -7 | 30 | 71* | 38 | . | 57* | 82*
Nn1c(COc2ccccc2)nc2ccccc2c1=O | -1 | -10 | 4 | 5 | -2 | 8 | .
O=C1N/C(=C\c2ccccc2)C(O)=C1C=NCc1ccccc1 | 0 | -2 | 13 | -1 | -13 | 45* | 10
Cc1ccc([N+](=O)[O-])c(NC(=O)COC(=O)C2CC3CCCC(C2)C3=O)c1C (centres undefined) | 2 | 2 | 6 | -4 | -3 | 1 | .
C=CCC[C@H](CCCCC)OC(=O)/C=C/[C@@H](O)[C@H](O)C[C@@H](O)CC=C | . | -3 | . | -5 | . | . | .
COCCCn1c(=O)c2sccc2n(Cc2ccc(C)cc2)c1=O | -2 | -6 | 12 | -10 | -3 | 6 | .
c1ccc(NNC2=NCCS2)cc1 | -12 | 34 | 41 | 39 | -2 | 46* | 43
COCCNC(=S)N/N=C(\C)c1ccc(Cl)c(Cl)c1Cl | -4 | 27 | 38 | 13 | 5 | 43* | 36
O=[N+]([O-])c1cccc(N/N=C/c2cc([N+](=O)[O-])ccc2O)c1 | -6 | 22 | 46 | 15 | 12 | 46* | 49
CCOc1ccc(N=C2C(=O)Nc3ccc(C)c(Br)c32)cc1 | -15 | 73* | 102* | 11 | -3 | 79* | 146*
CCCn1nc([N+](=O)[O-])c(C(C#N)c2nc3ccccc3s2)c(Cl)c1=O (centres undefined) | -11 | 31 | 50* | 1 | 20 | 62* | 66*
O=C(C[n+]1ccc(-c2cc(C(=O)Nc3cccc(C(F)(F)F)c3)c3ccccc3n2)cc1)c1cccc([N+](=O)[O-])c1 | -5 | 27 | 38 | -9 | 1 | 52* | 63*
ON1C(c2ccc(Cl)cc2Cl)N(O)[C@H]2CCCC[C@H]21 (some centres undefined) | -9 | 8 | 80* | -5 | -7 | 55* | 85*
O=C(Cc1ccc(F)cc1)OCC(=O)c1cc2ccccc2o1 | -12 | 11 | 89* | -5 | 7 | 77* | 90*
Cc1ccc(C)c2nc3sc(C(=O)N4CCCc5ccccc54)c(N)c3cc12 | -17 | 38 | 47 | 75* | -401 | 59* | 58*
O=C(CSC1=Nc2ccccc2C2CC=NN12)Nc1ccc(F)c(F)c1F (centres undefined) | -3 | -6 | 11 | 1 | 2 | -50 | .
O=C(NCCN1CCN(C(=O)c2cccc(OC(F)F)c2)CC1)c1cccc(OC(F)F)c1 | 0 | 7 | 6 | 8 | -2 | 11 | .
SMILES | APJ ag | CXCR6 inh | CCR6 antagonist | EBI2 antag | Beta2AR agonist | APJ antag | APJ antag conf
Cc1ccc(N=Nc2ccc(O)c3ncccc23)cc1C | -13 | 40* | 55* | 14 | 2 | 53* | 68*
COc1ccc(N(CC(=O)NCCC2=CCCCC2)S(=O)(=O)c2ccc(C)cc2)cc1 | -3 | . | . | . | . | 5 | .
Cc1ccc(CNC(=O)c2cc3c(s2)CS(=O)(=O)C3)cc1 | -3 | -7 | 3 | 6 | 6 | 30 | .
COc1ccc(CC(=O)OC(C)C(=O)NCc2ccc3c(c2)OCO3)cc1OC (centres undefined) | -1 | -10 | 2 | -2 | 4 | 41* | 1
COc1cccc(OCc2nc3ccccc3c(=O)n2N)c1 | -2 | 2 | -11 | -14 | -7 | 43* | -32
CN(C)c1ccc2nc3ccc(=[N+](C)C)cc-3sc2c1 | -6 | 18 | 36 | 11 | 1 | 45* | 33
Cc1cc(F)ccc1-c1cc(C(=O)NCc2cccs2)[nH]n1 | . | 0 | . | 11 | . | . | .
COc1cccc(Nc2ccc([N+](=O)[O-])c3nonc23)c1 | -6 | 18 | 47 | -8 | 3 | 41* | 68*
N#CC(C#N)=CC1=C2OC(c3ccccc3)=CC(c3ccccc3)=C2CCC1 | -8 | 28 | 32 | 6 | 4 | 41* | 59*
Cc1cccc2c1N(CCCOc1ccccc1)C(=O)C2=O | -5 | 0 | 39 | 11 | 7 | 44* | 76*
O=C(CCC(=O)c1cccs1)OCC(=O)c1ccc(Cl)s1 | -2 | 10 | 14 | 2 | -1 | 41* | -2
Oc1ccccc1/C=N/Nc1cc(N2CCCC2)nc(N2CCCC2)n1 | -3 | 16 | 35 | 28 | 27 | 42* | 42
